Screens: PubChem, several laboratories
EBV gp42 block – Epstein-Barr virus gp42 inhibitors, primary screen, biochemical, uHTS, fluorescence polarization | Glycoprotein 42 (Epstein-Barr virus (strain AG876)), Q1HVG2 | Fluorescence polarization binding assay, mP read-out | inhibition, % (tested at 21.74 µM) | actives 0.42% (n = 220,000) | AID 1085, 2008; in the data active means inhibition above about 50%
eIF4E 4G PPI – eIF4E–eIF4G protein interaction inhibitors, primary screen, biochemical, uHTS, TR-FRET, eIF4GI fragment. TR-FRET eIF4E-eIF4GI(517-606) binding, 2 h. AID 782, 2007. inhibition, % at 21.7 µM. actives 0.37% (n = 220,000). Eukaryotic translation initiation factor 4E (Mus musculus) + Eukaryotic translation …;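 further: 0% = full FRET control wells and 100% = background wells lacking eIF4GI fragment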
WT yeast gro inh – growth inhibition of WT strain, primary screen, mitochondrial fusion inhibitor project, WT and mutant strains, chemical genetic; mitochondrial fusion phenotypic screen; inhibition, % at 10 µM; actives 2.1% (n = 190,000); in the data active means inhibition above about 58%; tested in S. cerevisiae
NCF1 inh – p47phox/p22phox peptide binding inhibitors, primary screen, biochemical, uHTS, NADPH oxidase regulatory subunit; Neutrophil cytosol factor 1 (Homo sapiens), P14598; fluorescence polarization, 2 h; inhibition, % at 24.7 µM; actives 0.53% (n = 220,000);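 further: 0% = p47phox with labelled peptide and 100% = labelled peptide alone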
Target sequence (P14598 whole entry, looked up): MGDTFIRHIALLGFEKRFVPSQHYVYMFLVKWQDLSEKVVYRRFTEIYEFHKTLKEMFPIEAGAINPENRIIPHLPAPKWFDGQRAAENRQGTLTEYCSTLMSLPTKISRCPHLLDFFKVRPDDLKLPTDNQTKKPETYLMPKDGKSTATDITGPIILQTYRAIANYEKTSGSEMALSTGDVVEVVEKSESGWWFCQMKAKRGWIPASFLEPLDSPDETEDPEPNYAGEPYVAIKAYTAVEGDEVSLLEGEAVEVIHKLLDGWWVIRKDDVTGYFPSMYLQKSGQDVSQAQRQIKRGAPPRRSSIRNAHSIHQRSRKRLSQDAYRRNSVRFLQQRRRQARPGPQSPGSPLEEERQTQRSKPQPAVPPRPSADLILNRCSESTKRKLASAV
14-3-3 Bad inh – inhibitors of 14-3-3 zeta/Bad binding, primary screen, biochemical, TR-FRET, bovine 14-3-3 zeta | 14-3-3 protein zeta/delta (Bos taurus), P63103 | TR-FRET 14-3-3zeta/Dy647-pBad peptide displacement, 1 h | inhibition, % at 21.7 µM | actives 0.71% (n = 220,000) | AID 781, 2007;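 active means inhibition above about 70%, limit read from the data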;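 further: 0% = full 14-3-3 plus peptide FRET controls and 100% = background without 14-3-3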
Target sequence (P63103 whole entry, looked up): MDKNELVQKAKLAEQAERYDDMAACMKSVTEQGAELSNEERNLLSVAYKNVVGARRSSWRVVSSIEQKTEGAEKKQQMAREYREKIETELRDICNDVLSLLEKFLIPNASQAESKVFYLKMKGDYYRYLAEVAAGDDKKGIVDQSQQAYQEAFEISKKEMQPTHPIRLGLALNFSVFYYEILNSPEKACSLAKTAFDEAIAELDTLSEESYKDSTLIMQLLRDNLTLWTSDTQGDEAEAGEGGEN
RBBP9 inhibitor – human RBBP9 inhibitors, primary screen, biochemical, fluorescence polarization, FP-Rh probe, HTS; actives 0.2% (n = 220,000); inhibition, % at 7.94 µM; recombinant RBBP9; Serine hydrolase RBBP9 (Homo sapiens), O75884;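 active means inhibition above the campaign mean of all tested compounds plus 3 SD, cut at about 14% in these data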;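 further: plate controls were DMSO wells with RBBP9 for no effect and wells lacking RBBP9 protein for full effect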
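Material: RBBP9 protein. Amount: RBBP9 at 2.5 µM in dispensed solution, before mixing. Schedule: 30 min then 45 min, 25 °C. Medium: Tris buffer pH 8.0, NaCl, Pluronic. Measured by: fluorescence polarization. Measure: percent inhibition from mP, scaled between DMSO and no-protein wells. Replication: one well per compound.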
An asterisk follows results filed as active; nt = not tested or not shown; + = active, no number; [ ] = another dose, or the depositor's remark. The list is not random: actives were taken first. Their share in the collection is about 3.7%.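 How the source made its calls, unless noted: active means inhibition above about 30% (limit read from the data); inactive means the rest.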

SMILES	EBV gp42 block	eIF4E 4G PPI	WT yeast gro inh	NCF1 inh	14-3-3 Bad inh	RBBP9 inhibitor
Cc1ccc(C(=O)Nn2c(O)c(C=C3N=c4ccccc4=N3)sc2=S)cc1	61*	-3	20	-19	-7	2
O=C(c1cnn2c(C(F)(F)F)cc(-c3ccc4c(c3)OCO4)nc12)N1CCCCC1	12	0	0	0	14	-7
Cn1cc(/C=C2\SC(=S)N(NC(=O)c3cccc(Cl)c3)C2=O)c2ccccc21	165*	-7	nt	21	7	-4
O=S(=O)(NCc1ccco1)c1cnc(Cl)c(Br)c1	-14	-3	-4	-6	18	-2
COc1ccc(S(=O)(=O)Nc2ccccc2C(=O)Nc2nc(-c3ccc(F)cc3)cs2)cc1OC	-10	6	59*	-30	45	-10
CC1=NOC(=O)/C1=C\c1ccc(-c2ccc(Cl)cc2Cl)o1	-7	-23	85*	21	62	-5
CN1/C(=C\C=C(/C#N)C(=O)Nc2ccc(Cl)cc2)C(C)(C)c2ccccc21	6	2	5	-23	-9	-12
CN(C(=S)Nc1ccc(SC(F)F)cc1)c1ccc(O)cc1	3	3	87*	-4	0	-5
COc1ccc(N2CCN(C(=O)c3ccccc3)CC2)c([N+](=O)[O-])c1	-9	1	0	nt	-2	11
CCOC(=O)c1c(C)n(OCc2ccccc2)c2ccc3nonc3c12	-8	-5	32	-4	-1	-8
COc1ccc(/C=[N+](\[O-])C2N(c3ccccc3)C(=S)SC2(C)C)cc1OC (stereo not drawn)	-8	1	nt	-6	-3	-11
Cc1cc(C)c(C#N)c(N2CCN(CCOc3ccc(Cl)cc3)CC2)n1	12	5	65*	-2	-1	-3
CCOc1ccc(C(=O)NC(=S)N(Cc2ccccc2)Cc2ccccc2)cc1	-1	-7	12	-19	-8	-11
CCOC(=O)c1ccc(-c2ccc(/C=N/NC(=O)CN(c3ccccc3Cl)S(C)(=O)=O)o2)cc1	-90	1	10	-40	0	-8
COc1ccc2ccccc2c1C(O)c1nccn1C (stereo not drawn)	60*	1	-3	-7	7	2
COc1ccc(-c2csc(NC(=O)c3ccccc3NS(=O)(=O)c3ccc(C)cc3)n2)cc1	15	0	11	-46	-15	1
COc1cc(/C=N/NC(=O)c2cc(-c3ccco3)nc3ccccc23)cc(OC)c1O	7	14	nt	-10	7	1
O=C(Nc1ccc(F)cc1)c1ccccc1Oc1ccc(C(F)(F)F)cc1[N+](=O)[O-]	7	-5	66*	-4	-11	-2
Cc1nc(NC(=O)c2ccccc2)sc1-c1csc(Nc2ccc(F)cc2)n1	-24	-23	23	-8	55	-11
CC(=O)OCCCNc1cc(Sc2ccc(C)cc2)c2nonc2c1[N+](=O)[O-]	-11	2	0	-11	0	-9
Cc1ccccc1-c1nc2ccccc2c(=O)n1/N=C/c1ccccc1[N+](=O)[O-]	-9	1	-2	-1	-5	-3
CCOc1ccc(C2C=C(c3ccc(F)cc3)Nc3ncnn32)cc1 (stereo not drawn)	53*	2	26	-4	4	-6
CSc1nc2c(c(=O)n1C)SC(C)C2 (stereo not drawn)	-15	-1	5	-15	-7	4
CCOc1ccc(S(=O)(=O)n2nnc3ccccc32)cc1C(C)C	-8	-5	6	6	71*	-5
O=S(=O)(c1ccccc1F)N1CCN(Cc2nc3ccccc3[nH]2)CC1	0	3	6	-13	82*	1
SMILES	EBV gp42 block	eIF4E 4G PPI	WT yeast gro inh	NCF1 inh	14-3-3 Bad inh	RBBP9 inhibitor
CC(=O)CCc1c(C)[nH]c2ccc(NC(C)=O)cc2c1=O	-6	9	12	-9	7	-10
Cc1ccc(NC(=S)NN(C)c2cc(C)nc(C)n2)cc1	-12	-4	6	-8	-8	-10
CCCN(CCC)C(=S)NC(=O)c1ccc(-c2ccccc2)cc1	-6	0	68*	-35	13	-6
COc1ccc2c(c1)/C(=N/OC(=O)c1cccs1)CCC2	4	0	71*	2	6	-7
CC1(OC(=O)C2CCCC2)C(=O)C=C2C=C(c3ccsc3)N(CCCCO)C=C2C1=O (stereo not drawn)	-4	-5	nt	30*	-6	nt
COc1cccc(-c2nc(-c3ccccn3)no2)c1	-22	1	79*	-2	-3	-4
Cc1cc(NS(=O)(=O)c2ccc(NC(=O)c3cc4cc(Br)ccc4oc3=O)cc2)no1	101*	12	2	-21	53	0
CN1/C(=C\C(=O)Nc2ccc(Cl)cc2)C(C)(C)c2ccccc21	-14	-6	79*	-116	0	12
CCCCCN1C=CC(=C2C(=O)c3ccccc3C2=O)C=C1	-24	3	58*	-20	-17	-6
COc1ccc(C(CCNC(C)c2ccccc2)c2ccc(F)cc2)cc1 (stereo not drawn)	12	2	59*	-11	-9	-9
CN(C)c1ccc(O)c2c1CC1CC3[C@@H](N(C)C)C(=O)C(C(N)=O)=C(O)[C@]3(O)C(=O)C1=C2O (stereo partly drawn)	-3	9	60*	5	26	12
Cc1ccccc1NC(=S)N(C)Cc1cn(C)c2ccccc12	-1	14	5	-5	-24	-3
CCOC(=O)c1ccccc1NC(=O)COC(=O)c1ccc(C)c(S(=O)(=O)N2CCOCC2)c1	-26	-9	13	93*	-4	3
O=C(O)COc1ccccc1/C=N/NC(=O)CN1CCN(Cc2ccc(Cl)cc2)CC1	-25	4	nt	-6	7	1
CN(C)c1ccc(C(=O)c2ccc(N(C)C)c3ccccc23)cc1	-13	-4	61*	-15	-1	-5
CCN(CC)c1ccc(/C=C/c2cc(-c3ccccc3)c3ccccc3n2)cc1	68*	13	nt	-110	-10	-9
CCc1cc2ccc(C)cc2nc1SCC(=O)Nc1cc(C)on1	-15	1	-6	3	2	-4
Cn1c(CC(=O)NC(C)(C)CO)c(Sc2ccccc2)c2ccccc21	2	3	-3	-7	-9	-5
CC1(C)CC2CC(C)(CN2C(=O)c2cc(-c3ccccc3O)on2)C1 (stereo not drawn)	-3	2	63*	-13	-1	-5
COc1ccc(NC(=S)N(Cc2ccccn2)Cc2ccccc2Cl)cc1	2	0	75*	-4	-4	-8
O=C(c1ccccc1)c1coc2ccc(O)c(Cl)c12	-17	-13	5	-5	92*	-8
CC(NC(=O)C12CC3(C)CC(C)(CC(C)(C3)C1)C2)C(=O)O (stereo not drawn)	3	0	-6	3	-11	6
